Experimental data of several laboratories.
Each line is one published result; the experiments were not run side by side.
Target: Serine/threonine-protein kinase A-Raf (ARAF, Homo sapiens, UniProt P10398)
Sequence (P10398 1-606, as in one of the studies): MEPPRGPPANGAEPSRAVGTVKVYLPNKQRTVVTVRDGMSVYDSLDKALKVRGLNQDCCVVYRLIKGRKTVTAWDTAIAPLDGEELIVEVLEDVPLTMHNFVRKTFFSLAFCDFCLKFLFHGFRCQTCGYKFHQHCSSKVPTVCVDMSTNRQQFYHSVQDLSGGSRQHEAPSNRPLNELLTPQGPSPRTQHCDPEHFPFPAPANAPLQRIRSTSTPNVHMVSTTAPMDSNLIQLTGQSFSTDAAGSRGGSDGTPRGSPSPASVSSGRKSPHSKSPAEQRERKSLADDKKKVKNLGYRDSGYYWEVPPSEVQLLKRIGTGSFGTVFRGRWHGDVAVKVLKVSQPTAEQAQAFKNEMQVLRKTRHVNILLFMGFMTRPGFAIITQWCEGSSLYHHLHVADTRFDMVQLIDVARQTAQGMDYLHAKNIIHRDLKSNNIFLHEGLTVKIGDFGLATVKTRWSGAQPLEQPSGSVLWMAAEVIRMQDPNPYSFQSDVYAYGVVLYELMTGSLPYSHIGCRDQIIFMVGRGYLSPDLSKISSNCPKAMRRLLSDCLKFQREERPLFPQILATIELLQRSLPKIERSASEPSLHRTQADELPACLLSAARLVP

The activity vs control of `Cc1cc(NC(=O)c2cccc3cc(-c4cccc5[nH]nc(N)c45)ccc23)ccc1F` is reported as 98% (enzyme activity, inhibitor; 0.1 µM).
With `CN1CC(Oc2cnc(C#N)cc2-c2ccn3nc(NC(=O)C4CC4)cc3c2)C1` the inhibition was 1% (enzyme activity, inhibitor; 1 µM).
The inhibition of `CCCCNc1ncc2c(-c3ccc(F)cc3)nn(C[C@H]3CC[C@H](N)CC3)c2n1` is reported as 32.9% (target engagement in cells, inhibitor, chemoproteomics; 20 mM).
`O=C1NC(=O)c2cc(Nc3ccc(F)cc3)c(Nc3ccc(F)cc3)cc21` gave a remaining signal of 90.7% (cell-free assay; 0.5 µM).
With `CC(C)(O)[C@H]1CC[C@H](Nc2ccc3ncc(-c4cccc(C(F)(F)F)c4)n3n2)CC1` the remaining activity was 96.9% (enzyme activity, inhibitor; 1 µM).
The inhibition of `CCN1CCN(Cc2ccc(NC(=O)c3ccc(C)c(Oc4ccnc5[nH]ccc45)c3)cc2C(F)(F)F)CC1` is reported as -85.6% (target engagement in cells, inhibitor, chemoproteomics; A-375; 5 µM).
For `COc1cccc2c(NCc3ccccc3)nc(-n3c(N)nc4ccccc43)nc12`, the inhibition was -7.3% (target engagement in cells, inhibitor, chemoproteomics; 20 mM).
For `COc1cc(Cl)c(C(=O)N[C@@H](CN[C@H]2CC[C@@H](N)CC2)Cc2ccc(C#N)cc2)cc1-c1ccc(CN[C@H](C)c2ccc(C)cc2)o1`, the remaining activity was 101% (enzyme activity, inhibitor; 1 µM).
`O=C(Nc1cnn(-c2csc(C(=O)NC3COC3)c2)c1)Nc1c(F)cccc1Cl` has a remaining activity of 94.4% (enzyme activity, inhibitor; 5 µM).
`CNC(=O)c1cc(Oc2ccc(NC(=O)Nc3ccc(Cl)c(C(F)(F)F)c3)cc2)ccn1` has a remaining signal of 7.04% (cell-free assay; 0.5 µM).
`CCN1CCN(Cc2ccc(NC(=O)c3ccc(C)c(/C=C/c4cnc5[nH]ccc5c4OC)c3)cc2C(F)(F)F)CC1` has an inhibition of -68.8% (target engagement in cells, inhibitor, chemoproteomics; A-375; 0.5 µM).
The remaining activity of `Cc1sc(C(=O)NC2COC2)cc1-n1cc(NC(=O)Nc2c(F)cccc2Cl)cn1` is reported as 84.1% (enzyme activity, inhibitor; 10 µM).
